Calls of active or inactive are those of the source. The calls are words filed in the database; no cut-off is given here.
How the values were obtained:
[1] = biological target: T1, Mu-type opioid receptor (Homo sapiens, UniProt P35372); assay: Displacement of [3H]DAMGO from recombinant human mu-opioid receptor expressed in CHO cell membranes at 1 X 10^-5 M after 60 mins by liquid scintillation counting method relative to control
Procedure, shortened: (§1)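 Single-concentration radioligand displacement in membranes from CHO (κ, μ) or HEK293 (δ) cells expressing human receptors. Radioligands were [3H]-U69,593, [3H]-DAMGO and [3H]-DPDPE, incubated in Tris-HCl at 25 °C for 60 min, filtered and counted by scintillation. Read-out was percent inhibition of specific binding; assays were done in duplicate.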

[2] = biological target: T2, Delta-type opioid receptor (Homo sapiens, UniProt P41143); assay: Displacement of [3H]DPDPE from recombinant human delta-opioid receptor expressed in HEK293 cell membranes at 1 X 10^-6 M after 60 mins by liquid scintillation counting method relative to control; procedure, shortened: as §1
[3] = biological target: T3, Kappa-type opioid receptor (Homo sapiens, UniProt P41145); assay: Displacement of [3H]U69593 from recombinant human kappa-opioid receptor expressed in CHO cell membranes at 1 X 10^-6 M after 60 mins by liquid scintillation counting method relative to control; procedure, shortened: as §1
[4] = biological target: T1, Mu-type opioid receptor; assay: Displacement of [3H]DAMGO from recombinant human mu-opioid receptor expressed in CHO cell membranes at 1 X 10^-6 M after 60 mins by liquid scintillation counting method relative to control; procedure, shortened: as §1
[5] = biological target: T3, Kappa-type opioid receptor; assay: Displacement of [3H]U69593 from recombinant human kappa-opioid receptor expressed in CHO cell membranes at 1 X 10^-5 M after 60 mins by liquid scintillation counting method relative to control; procedure, shortened: as §1
[6] = biological target: T2, Delta-type opioid receptor; assay: Displacement of [3H]DPDPE from recombinant human delta-opioid receptor expressed in HEK293 cell membranes at 1 X 10^-5 M after 60 mins by liquid scintillation counting method relative to control; procedure, shortened: as §1
[7] = species on record: Homo sapiens; assay: Selectivity ratio of Ki for displacement of [3H]DAMGO from recombinant human mu-opioid receptor expressed in CHO cell membranes to Ki for displacement of [3H]U69593 from recombinant human kappa-opioid receptor expressed in CHO cell membranes
[8] = species on record: Homo sapiens; assay: Selectivity ratio of Ki for displacement of [3H]DPDPE from recombinant human delta-opioid receptor expressed in HEK293 cell membranes to Ki for displacement of [3H]U69593 from recombinant human kappa-opioid receptor expressed in CHO cell membranes
[9] = biological target: T2, Delta-type opioid receptor; assay: Displacement of [3H]DPDPE from recombinant human delta-opioid receptor expressed in HEK293 cell membranes after 60 mins by liquid scintillation counting method
[10] = biological target: T1, Mu-type opioid receptor; assay: Displacement of [3H]DAMGO from recombinant human mu-opioid receptor expressed in CHO cell membranes after 60 mins by liquid scintillation counting method
[11] = biological target: T3, Kappa-type opioid receptor; assay: Displacement of [3H]U69593 from recombinant human kappa-opioid receptor expressed in CHO cell membranes after 60 mins by liquid scintillation counting method
[12] = system: Mus musculus; assay: Anxiolytic activity in ICR mouse assessed as increase in time spent on open arms at 30 mg/kg, ip administered 30 mins prior to test measured for 5 mins by elevated plus maze test; assay type: functional, organism-based
Procedure, shortened: (§2)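 Male ICR mice (18–22 g), 10 per group, adapted ≥1 h. Dosed i.p. with saline vehicle 30 min pretest. Maze elevated 50 cm; each mouse started on the central platform facing an open arm. Entries and time in open and closed arms were video-tracked over 5 min, expressed as OE/(CE+OE) and OT/(OT+CT); mean ± SEM.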

[13] = system: Mus musculus; assay: Anxiolytic activity in ICR mouse assessed as increase in number of open arm entries at 30 mg/kg, ip administered 30 mins prior to test measured for 5 mins by elevated plus maze test; assay type: functional, organism-based; procedure, shortened: as §2
[14] = system: Mus musculus; assay: Antidepressant-like activity in ICR mouse assessed as decrease in immobility time at 30 mg/kg, ip administered 30 mins prior to test measured for last 4 mins of 6 mins observation by forced swim test; assay type: functional, organism-based
Procedure, shortened: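 Male ICR mice (20–25 g), 10 per group, adapted ≥15 min before testing. Dosed i.p. with saline vehicle 30 min pretest. Each mouse was placed in a cylinder 10 cm wide with water 6 cm deep at 25 °C for 6 min. Immobility was scored over the last 4 min; mean ± SEM.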

[15] = Tmax in rat at 1 or 10 mg/kg, iv or po by LC-MS/MS analysis; assay type: ADME, organism-based; details: in vivo
[16] = Oral bioavailability in rat at 10 mg/kg by LC-MS/MS analysis; assay type: ADME, organism-based; details: in vivo
[17] = Half life in rat at 1 or 10 mg/kg, iv or po by LC-MS/MS analysis; assay type: ADME, organism-based; details: in vivo

T3 sequence (P41145 whole entry): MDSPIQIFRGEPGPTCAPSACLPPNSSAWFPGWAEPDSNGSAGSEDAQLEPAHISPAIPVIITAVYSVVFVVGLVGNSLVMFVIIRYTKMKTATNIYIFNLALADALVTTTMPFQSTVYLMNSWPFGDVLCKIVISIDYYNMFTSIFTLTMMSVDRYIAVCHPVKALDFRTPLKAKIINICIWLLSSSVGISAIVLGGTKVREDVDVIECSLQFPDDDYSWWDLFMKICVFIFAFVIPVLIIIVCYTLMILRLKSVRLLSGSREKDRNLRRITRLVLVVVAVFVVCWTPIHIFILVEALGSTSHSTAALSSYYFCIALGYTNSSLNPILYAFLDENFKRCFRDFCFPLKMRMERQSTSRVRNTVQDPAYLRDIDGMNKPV
T2 sequence (P41143 whole entry): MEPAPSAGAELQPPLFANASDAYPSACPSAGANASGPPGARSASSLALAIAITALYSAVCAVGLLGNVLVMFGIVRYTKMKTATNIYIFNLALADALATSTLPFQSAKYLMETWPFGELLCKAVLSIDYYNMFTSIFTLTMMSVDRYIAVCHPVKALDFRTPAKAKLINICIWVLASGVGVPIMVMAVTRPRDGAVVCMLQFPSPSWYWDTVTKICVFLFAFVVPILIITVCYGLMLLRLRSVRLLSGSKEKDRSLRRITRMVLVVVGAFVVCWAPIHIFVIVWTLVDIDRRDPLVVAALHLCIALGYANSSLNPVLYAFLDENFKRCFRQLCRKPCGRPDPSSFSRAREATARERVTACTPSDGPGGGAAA
T1 sequence (P35372 whole entry): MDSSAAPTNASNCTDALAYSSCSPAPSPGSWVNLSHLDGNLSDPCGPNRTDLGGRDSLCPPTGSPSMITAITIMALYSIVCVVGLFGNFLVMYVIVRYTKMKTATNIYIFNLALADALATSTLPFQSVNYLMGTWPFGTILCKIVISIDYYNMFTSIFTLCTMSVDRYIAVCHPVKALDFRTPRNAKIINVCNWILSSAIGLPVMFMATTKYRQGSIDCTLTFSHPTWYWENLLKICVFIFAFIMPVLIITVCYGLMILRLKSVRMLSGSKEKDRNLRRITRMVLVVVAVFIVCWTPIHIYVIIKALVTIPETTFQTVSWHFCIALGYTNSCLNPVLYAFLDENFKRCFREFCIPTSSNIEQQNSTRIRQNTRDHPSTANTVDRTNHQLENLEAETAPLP

Row | SMILES | inhibition [1] [%] | inhibition [2] [%] | inhibition [3] [%] | inhibition [4] [%] | inhibition [5] [%] | inhibition [6] [%] | Ratio Ki [7] | Ratio Ki [8] | Ki [9] [µM] | Ki [10] [µM] | Ki [11] [µM] | Activity [12] | Activity [13] | Activity [14] | Tmax [15] [h] | bioavailability [16] [%] | half-life [17] [h]
1 | NC(=O)c1ccc(Oc2ccc(CN3CCCC3c3cccc(F)c3)cc2)c2ccccc12 (configuration not stated) | 0 | 2.3 | 27.7 | 0 | 57.9 | 4 | – | – | – | – | – | – | – | – | – | – | –
2 | Cc1cc(C)cc(C2CCCN2Cc2ccc(Oc3ccc(C(N)=O)cc3)c(Cl)c2)c1 (configuration not stated) | 99.1 | 36.5 | 99.3 | 78.8 | 100 | 87.5 | 0.85 | 13 | 0.489 | 0.0323 | 0.0376 | – | – | – | – | – | –
3 | Cc1cccc(C2CCCN2Cc2ccc(Oc3ccc(C(N)=O)c4ccccc34)cc2)c1 (configuration not stated) | 16.3 | 0 | 39.9 | 0 | 86.9 | 0 | > 5.8 | > 5.8 | > 10 | > 10 | 1.74 | Active | Active | Active | – | – | –
4 | COc1ccc(C2CCCN2Cc2ccc(Oc3ccc(C(N)=O)c4ccccc34)cc2)cc1 (configuration not stated) | 15 | 0 | 46.5 | 0 | 80.5 | 9 | > 2.2 | > 2.2 | > 10 | > 10 | 4.6 | – | – | – | – | – | –
5 | NC(=O)c1ccc(Oc2ccc(CN3CCCC3c3cccnc3)cc2)c2ccccc12 (configuration not stated) | 52.2 | 0 | 5.1 | 11.3 | 12 | 0 | – | – | – | – | – | – | – | – | – | – | –
6 | Cc1cc(C)cc([C@@H]2CCCN2Cc2ccc(Oc3ccc(C(N)=O)cc3F)cc2)c1 [ATICAPRANT] | – | – | – | – | – | – | – | – | – | – | – | – | – | – | 1 to 2 | 25 | 2 to 4
7 | Cc1ccccc1C1CCCN1Cc1ccc(Oc2ccc(C(N)=O)c3ccccc23)cc1 (configuration not stated) | 0 | 0 | 13.9 | 0 | 34 | 2.9 | – | – | – | – | – | – | – | – | – | – | –

Reference: ChEMBL document CHEMBL4049389, “Design, synthesis and biological evaluation of aminobenzyloxyarylamide derivatives as selective κ opioid receptor antagonists” (Eur J Med Chem, 2017)
